Source: PubChem (Johns Hopkins Ion Channel Center)
An excerpt weighted towards active compounds, which were near 3.1% of everything screened.
KCNK9 block: KCNK9 potassium channel inhibitors, primary screen, HEK293 cells, thallium flux | FluxOR thallium flux fluorescence; active compounds read low | Potassium channel subfamily K member 9 (Homo sapiens), Q9NPC2 | B-score at 10 µM | 310,000 tested, 1.2% active | AID 488922, 2010;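 active = ratio B-score over 3 SD below the library mean, with starting fluorescence within 5 SD of its mean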;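 also: negative B-score means less thallium flux so channel inhibition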
Target sequence (Q9NPC2 whole entry, looked up): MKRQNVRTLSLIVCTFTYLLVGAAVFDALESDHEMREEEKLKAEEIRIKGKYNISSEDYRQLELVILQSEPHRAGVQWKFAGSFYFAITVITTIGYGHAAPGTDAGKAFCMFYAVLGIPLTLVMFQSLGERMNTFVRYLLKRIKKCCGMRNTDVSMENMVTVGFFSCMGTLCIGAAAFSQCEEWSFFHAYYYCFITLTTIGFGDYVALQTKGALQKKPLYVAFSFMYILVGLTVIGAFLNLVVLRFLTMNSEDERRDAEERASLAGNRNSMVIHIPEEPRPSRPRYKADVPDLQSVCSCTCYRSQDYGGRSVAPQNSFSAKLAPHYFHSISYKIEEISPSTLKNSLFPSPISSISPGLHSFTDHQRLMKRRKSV
KCNQ1 act: potentiators or activators of KCNQ1 channel, primary screen, cell-based, thallium flux, high-throughput; 310,000 tested, 0.35% active; Potassium voltage-gated channel subfamily KQT member 1 (Homo sapiens), P51787; B-score at 10 µM; AID 2648, 2010; CHO-K1 KCNQ1, thallium flux FluxOR fluorescence; active compounds read high;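 active = fluorescence ratio B-score, a plate-corrected score, at least three library SD, with initial intensity B-score within 5 SD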
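assay system = KCNQ1-transfected CHO-K1 cells | medium = assay buffer with matched DMSO | probe or stimulus = depolarizing K+/Tl+ stimulus, K2SO4 and Tl2SO4 each 12.5 mM in 5x stock | dosing = single dose | incubation = dye 90 min, compound 20 min, room temperature | detection = kinetic FluxOR fluorescence, 10 s baseline plus 110 s post-stimulus | evaluation = ratio B score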
KCNQ1 inh: inhibitors of human KCNQ1 channel, primary screen, cell-based, thallium flux, high-throughput; Potassium voltage-gated channel subfamily KQT member 1 (Homo sapiens), P51787; CHO-K1 KCNQ1, FluxOR thallium flux fluorescence; active compounds read high; B-score at 10 µM; 310,000 tested, 1.3% active;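 active = compounds whose thallium flux B-score, printed positive for inhibition, exceeds three library SD while starting fluorescence stays within three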;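 also: channel opened by potassium depolarization with thallium stimulus after 20 min compound exposure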
hERG rescue: hERG rescue from dofetilide block, primary screen, cell-based, CHO-hERG, FluxOR thallium flux, dofetilide IC70 | 310,000 tested, 0.51% active | activation (rescue from dofetilide block), less the hit threshold, % at 10 µM | Voltage-gated inwardly rectifying potassium channel KCNH2 (Homo sapiens), Q12809 | dofetilide IC70 present;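 active = activation above the mean of controls blocked by dofetilide plus 5 SD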;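 also: thallium influx through hERG after potassium depolarization seen as dye fluorescence rise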
KCNK3 inh: human KCNK3 channel inhibitors, primary screen, CHO cells, FluxOR thallium flux, B-score; FluxOR fluorescence; active compounds read low; B-score at 10 µM; 340,000 tested, 0.84% active; AID 602410, 2012;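 active = B-score under library mean minus 4 SD, starting fluorescence ratio at most library mean plus 5 SD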;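 also: more negative B-score means stronger inhibition of thallium flux through KCNK3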
KCNQ1 block val: KCNQ1 potassium channel inhibitors, confirmation, cell-based, Tl flux, duplicate; shares compounds with KCNQ1 inh; KCNQ1 cell line, FluxOR thallium flux fluorescence; inhibition, % at 10 µM; 1,600 tested, 93% active; AID 588353, 2011;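 active = primary screen active, with duplicate mean exceeding buffer control mean plus 3 SD of buffer wells, cut at about 28% in these data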;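 also: 0% = buffer control ratio and 100% = XE991 inhibitor control ratio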
CHO KCNQ1 ctr: thallium flux effects in parental CHO cells, counter-screen for KCNQ1 inhibitor project, cell-based, Tl flux; shares compounds with KCNQ1 inh; 1,600 tested, 21% active; parental CHO-K1, FluxOR thallium flux fluorescence ratio; active compounds read low; zero means no signal rise above baseline; fluorescence ratio (Tl flux) at 10 µM;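 active = mean of duplicate thallium-flux fluorescence ratios in parental host cells more than 5 SD below the buffer control mean, cut at about 0.38 in these data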;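 also: ratio is peak minus minimum fluorescence divided by baseline fluorescence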
KCNQ1 ephys val: KCNQ1 channel inhibitors, confirmation, orthogonal assay, cell-based, automated electrophysiology; calls only at 10 µM; 490 tested, 20% active; AID 624120, 2012; KCNQ1-CHO cells, automated patch clamp current; shares compounds with KCNQ1 inh;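 active = KCNQ1 current drop exceeding 3 SD of negative control wells, seen in both duplicate runs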;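 also: steady state current during a 2 s step from -80 to +40 mV; negative values mean current inhibition and positive values mean potentiation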
KCNQ2 inh: KCNQ2 channel inhibition, selectivity assay for KCNQ1 inhibitor project, cell-based. shares compounds with KCNQ1 inh. KCNQ2 cells, FluxOR thallium flux fluorescence. inhibition, % at 10 µM. 1,600 tested, 71% active. AID 651746, 2012;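 active = mean percent inhibition of the KCNQ2 thallium signal more than 5 SD above the buffer-only control wells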;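 also: KCNQ2 expressed in CHO cells; 0% = buffer control wells and 100% = XE-991 inhibitor control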
KCNQ1-KCNE1 inh: KCNQ1/KCNE1 channel inhibition, selectivity assay for KCNQ1 inhibitor project, CHO-K1 cells, thallium flux, FluxOR. shares compounds with KCNQ1 inh. AID 652147, 2013. FluxOR thallium flux fluorescence. inhibition, % at 10 µM. 1,600 tested, 77% active;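 active = mean percent inhibition of duplicate wells above the buffer-only control mean plus 3 SD of those controls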;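 also: 0% = buffer only wells and 100% = XE-991 inhibitor control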
KCNK9 inh conf: KCNK9 potassium channel inhibitors, confirmation, HEK293 cells, thallium flux, duplicate | shares compounds with KCNK9 block | FluxOR thallium flux fluorescence | inhibition, % at 10 µM | 4,900 tested, 43% active;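 active = thallium signal inhibited by more than 5 SD of the compound-free buffer control wells, on both duplicate plates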;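 also: 0% = assay buffer control wells without compound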
Kir21 sel: mouse Kir2.1 channel inhibition, confirmation, selectivity assay for KCNK9 modulator project, cell-based, HEK293, thallium flux; shares compounds with KCNK9 block; Kir2.1 cells, FluxOR thallium flux fluorescence; inhibition, % at 10 µM; 4,900 tested, 4% active;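 active = thallium signal drop more than 5 SD beyond the mean of the no-compound control wells, seen in both duplicate plates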;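 also: signal is fluorescence rise after thallium addition divided by baseline fluorescence; plate controls were assay buffer only for no effect and full block by chlorpromazine control for full effect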
HEK293 Tl ctr: thallium flux in non-induced HEK293 cells, confirmation, counter-screen for KCNK9 inhibitor project, cell-based, second counter screen, non-induced KCNK9-HEK293; shares compounds with KCNK9 block; FluxOR thallium flux; inhibition, % at 10 µM; 4,900 tested, 40% active; AID 492997, 2010;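 active = thallium signal drop beyond 5 SD of the untreated control mean, on both duplicate plates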;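 also: plate controls were buffer only IC0 wells for no effect and SID17386958 at its maximal inhibitory level for full effect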
The depositor's hits bear a star; i = inactive; . = not tested or not shown; + = active, no number.

SMILES	KCNK9 block	KCNQ1 act	KCNQ1 inh	hERG rescue	KCNK3 inh	KCNQ1 block val	CHO KCNQ1 ctr	KCNQ2 inh	KCNQ1-KCNE1 inh	KCNK9 inh conf	Kir21 sel	HEK293 Tl ctr	others
COc1ccc(NC(=O)CN2CCN(C3c4ccccc4-c4ccccc43)CC2)c(OC)c1	-17*	i	8*	-11	i	60*	0.42	79%*	98%*	38%*	i	34%*
CC(C)Cn1c2c(c(O)c(C(=O)Nc3nccs3)c1=O)CCCC2	-8.3*	i	7*	-6	i	100*	0.45	112%*	166%*	44%*	i	27%*	KCNQ1 ephys val=i
CCOC(=O)c1nnn(-c2nonc2-n2cccc2)c1CN1CCC(C)CC1	-9.3*	i	6*	-14	-9.1*	88*	0.39	71%*	128%*	i	i	32%*
N#Cc1c(N)nc2c(c1-c1ccc3c(c1)OCO3)CCc1ccccc1-2	-11*	i	13*	-5	i	120*	0.35*	109%*	181%*	31%*	i	30%*
C[C@H](CO)N1C[C@H](C)[C@@H](CN(C)S(C)(=O)=O)Oc2ccc(NC(=O)CCN3CCOCC3)cc2C1=O	.	.	.	.	i	.	.	.	.	.	.	.
Cc1nc2ccc(NC(=O)CCC3CCCC3)cc2s1	i	i	i	-5	i	.	.	.	.	.	.	.
Cc1nn2c(NCCN3CCOCC3)c3c(nc2c1-c1ccccc1)CCCC3	i	i	7*	-20	i	58*	0.47	82%*	73%*	.	.	.
CC(C)c1cc(C(=O)N2CCCC(C(=O)c3ccc4ccccc4c3)C2)on1 (configuration not stated)	i	i	6*	-18	i	0	0.5	91%*	35%*	i	i	i
CCCOc1cccc(C(=O)NC(=S)Nc2cccc(C(F)(F)F)c2)c1	i	i	i	-3	i	.	.	.	.	i	i	i
Cc1cccc(N(CC(=O)NC2CC3CCC2C3)S(=O)(=O)c2ccccc2)c1 (configuration not stated)	i	i	6*	-7	i	50*	0.43	79%*	61%*	i	i	i
O=C(OCC(=O)N(C1CCCCC1)C1CCCCC1)c1ccccc1O	-9.4*	i	7*	-7	i	116*	0.4	124%*	179%*	37%*	i	24%*	KCNQ1 ephys val=+
CC(C)(C)c1ccc(C(=O)Cn2cnnc2C#N)cc1	i	i	6*	-9	i	79*	0.47	i	36%*	.	.	.
CC(C)CSC1=NSC2=NC(=O)/C(=C\c3coc4ccccc4c3=O)C(=N)N12	i	i	25*	-46	i	+	0.004*	i	i	.	.	.
CCn1c(SCC(=O)c2cc(C)ccc2C)nc2cc(S(=O)(=O)N3CCOCC3)ccc21	i	i	i	-15	i	.	.	.	.	i	i	i
Cc1cc(Cl)ccc1C(=O)C1CCCN(C(=O)c2ccc3ncccc3c2)C1 (configuration not stated)	i	i	i	-14	i	.	.	.	.	i	i	i
CCOC(=O)c1nnn(-c2nonc2-n2cccc2)c1CCl	i	i	i	-10	i	.	.	.	.	.	.	.
O=C(/C=C/c1ccco1)OCC(=O)N1CCCCC1	.	.	.	.	i	.	.	.	.	.	.	.
COCc1cc(C)nc(SCc2ccc(F)cc2)c1C#N	i	i	i	-2	i	.	.	.	.	.	.	.
CS(=O)(=O)c1ccc(Cl)c(NC(=O)CN2C(=O)C3CCCCC3C2=O)c1 (configuration not stated)	i	i	i	-11	i	.	.	.	.	.	.	.
COC(=O)c1cc(=O)n(CCc2ccccc2)c(=Nc2ccc(F)cc2)s1	-10*	i	8*	-15	i	.	.	.	.	35%*	i	34%*
N#CCc1c(C#N)c(N)nc(Nc2ccccc2)c1C#N	i	i	i	-7	i	.	.	.	.	.	.	.
c1ccc(CC2CCN(C3=Nc4cccc5cccc3c45)CC2)cc1	-9*	i	13*	-35	i	150*	0.34*	121%*	135%*	36%*	35%*	38%*
COC(=O)c1cc(Br)cn1S(=O)(=O)c1ccccc1	i	i	i	-5	i	.	.	.	.	.	.	.
O=c1cc(CN2CCN(Cc3ccccc3)CC2)c2cc3c(cc2o1)CCC3	i	i	i	-9	i	.	.	.	.	i	i	i
